PMC4774891 (Pharmaceutical research, 2015)

Legend:
VEGF = VEGF estimation by ELISA in serum and tumor lysates; type: in vivo, Nu/nu mice
A431 tumors = assay: IHC analysis of A431 tumors; type: in vivo, Nu/nu mice; details: untreated control 34.00±6.26
[1] = Oral pharmacokinetic study; type: in vivo, Sprague Dawley rats; details: rat
[2] = test system: A431 epidermoid carcinoma subcutaneous xenograft; assay: Anticancer study in A431 subcutaneous xenograft model; type: in vivo, Nu/nu mice; details: 50 mg/kg daily orally, 4 weeks; vehicle control 6663.01 ±1113.23
Chronic toxicity = type: in vivo; details: 4 weeks daily oral
[3] = free drug; cited from earlier work
In vitro drug release = type: physicochemical; details: PBS 1% Volpo pH 6.8, 37°C
Procedure, shortened: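 Equal drug amounts (free drug, spray-dried formulation, or physical mixture) suspended in 500 ml PBS with 1% Volpo, pH 6.8. USP type II paddle, 50 rpm, 37±0.5°C, followed over 48 h.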

[4] = Caco-2 permeability study; details: human, Caco-2, pH 5.8
[5] = Sprague Dawley, plasma, po, 50 mg/kg

## lucifer yellow
Caco-2 cell monolayers
  average permeability (paracellular control): < 0.15 ×10⁻⁶ cm/s

## COc1cc2ncnc(Nc3ccc(F)c(Cl)c3)c2cc1OCCCN1CCOCC1 [Gef free drug, Gefitinib]
VEGF; serum, control 572.90±38.51
  VEGF level in serum: 336.40 ± 55.84 pg/mL
VEGF; tumor lysates, control 355.35± 49.93
  VEGF level in tumor lysates: 175.65±25.76 pg/mg protein
A431 tumors
  cleaved caspase 3 positive apoptotic cells/field: 145.33±28.44 cells/field
[1]; 50 mg/kg orally
  CL: 1.9 ± 0.0408 mL/day/kg
  Vss: 0.00045 ± 0.00022 L/kg
  maximum plasma concentration (approximate molar): approximately 0.55 μM
[1]; [5]
  AUC(0-inf): 1340 ± 244 ng·h/mL
  Cmax: 248 ± 89.5 ng/mL
  MRT: 8.85 ± 1.83 h
  Tmax: 1.25 ± 0.25 h
  half-life: 7.46 ± 1.75 h
[2]
  final tumor volume: 3534.49±896.16 mm^3
Chronic toxicity
  body weight change: no change in the body weights
[3]
  aqueous solubility: less than 1 mg/ml
In vitro drug release
  drug released after 48 h: 16%
[4]
  Papp A→B at 120 min, 100 μM: 0.34 ± 0.09 ×10⁻⁶ cm/s
